Test results reported in ChEMBL document CHEMBL1143653, “Discovery of a (1H-benzoimidazol-2-yl)-1H-pyridin-2-one (BMS-536924) inhibitor of insulin-like growth factor I receptor kinase with in vivo antitumor activity” (J Med Chem, 2005).
Each block holds one molecule with its values, some of them ahead of it.

Columns and labels:
Cytochrome P450 3A4 [1] = biological target: T1, Cytochrome P450 3A4 (Homo sapiens, UniProt P08684); assay: Concentration required to inhibit cytochrome P450 isozyme CYP3A4-BFC in vitro by 50%; assay type: ADME
T1 sequence (P08684 whole entry): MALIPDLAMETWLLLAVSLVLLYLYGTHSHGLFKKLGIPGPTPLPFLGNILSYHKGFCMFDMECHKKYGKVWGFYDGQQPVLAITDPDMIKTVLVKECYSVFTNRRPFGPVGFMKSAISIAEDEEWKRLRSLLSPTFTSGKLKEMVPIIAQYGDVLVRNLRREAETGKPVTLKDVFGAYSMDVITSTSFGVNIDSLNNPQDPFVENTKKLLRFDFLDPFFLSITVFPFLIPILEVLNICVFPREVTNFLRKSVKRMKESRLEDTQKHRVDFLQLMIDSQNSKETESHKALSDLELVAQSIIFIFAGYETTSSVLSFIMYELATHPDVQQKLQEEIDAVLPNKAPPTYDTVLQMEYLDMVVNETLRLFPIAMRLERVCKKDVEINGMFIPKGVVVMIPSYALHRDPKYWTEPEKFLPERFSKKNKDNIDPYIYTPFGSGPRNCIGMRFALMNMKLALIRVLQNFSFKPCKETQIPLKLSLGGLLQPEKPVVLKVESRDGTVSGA

Cytochrome P450 2C9 = Cytochrome P450 2C9 (Homo sapiens, UniProt P11712); assay: Concentration required to inhibit Cytochrome P450 2C9 in vitro by 50%
Sequence of Cytochrome P450 2C9 (P11712 whole entry): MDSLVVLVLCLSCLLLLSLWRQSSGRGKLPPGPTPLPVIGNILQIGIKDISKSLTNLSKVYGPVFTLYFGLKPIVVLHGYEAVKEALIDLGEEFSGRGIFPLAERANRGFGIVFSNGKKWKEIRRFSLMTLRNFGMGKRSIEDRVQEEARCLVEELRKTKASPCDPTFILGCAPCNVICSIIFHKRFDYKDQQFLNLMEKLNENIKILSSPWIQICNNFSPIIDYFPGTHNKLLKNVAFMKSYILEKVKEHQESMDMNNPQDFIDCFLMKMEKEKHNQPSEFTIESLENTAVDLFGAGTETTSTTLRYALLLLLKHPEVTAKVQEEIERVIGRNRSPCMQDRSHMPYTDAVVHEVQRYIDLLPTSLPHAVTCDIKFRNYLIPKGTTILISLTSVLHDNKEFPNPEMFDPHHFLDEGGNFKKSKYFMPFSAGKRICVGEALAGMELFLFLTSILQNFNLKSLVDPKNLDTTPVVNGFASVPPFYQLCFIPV

Cytochrome P450 1A2 = biological target: T2, Cytochrome P450 1A2 (Homo sapiens, UniProt P05177); assay: Concentration required to inhibit Cytochrome P450 1A2 in vitro by 50%; assay type: ADME
T2 sequence (P05177 whole entry): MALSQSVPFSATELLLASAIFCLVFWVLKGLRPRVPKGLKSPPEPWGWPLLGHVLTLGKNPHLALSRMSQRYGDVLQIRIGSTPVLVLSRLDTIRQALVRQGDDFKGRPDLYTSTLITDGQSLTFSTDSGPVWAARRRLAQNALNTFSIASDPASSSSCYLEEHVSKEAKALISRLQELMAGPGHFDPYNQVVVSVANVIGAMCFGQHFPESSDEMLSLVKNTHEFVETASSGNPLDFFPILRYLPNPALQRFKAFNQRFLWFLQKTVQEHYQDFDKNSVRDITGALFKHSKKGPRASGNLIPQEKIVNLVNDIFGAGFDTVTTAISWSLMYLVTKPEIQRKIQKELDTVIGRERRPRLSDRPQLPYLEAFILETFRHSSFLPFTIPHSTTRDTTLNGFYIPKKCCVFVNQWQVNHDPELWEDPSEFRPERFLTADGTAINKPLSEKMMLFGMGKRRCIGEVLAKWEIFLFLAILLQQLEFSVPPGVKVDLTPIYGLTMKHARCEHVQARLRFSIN

Cytochrome P450 3A4 [2] = biological target: T1, Cytochrome P450 3A4; assay: Concentration required to inhibit cytochrome P450 isozyme CYP3A4-BzRes in vitro by 50%; assay type: ADME
Cytochrome P450 2C19 = Cytochrome P450 2C19 (Homo sapiens, UniProt P33261); assay: Concentration required to inhibit cytochrome P450 isozyme CYP2C19 in vitro by 50%; assay type: ADME
Sequence of Cytochrome P450 2C19 (P33261 whole entry): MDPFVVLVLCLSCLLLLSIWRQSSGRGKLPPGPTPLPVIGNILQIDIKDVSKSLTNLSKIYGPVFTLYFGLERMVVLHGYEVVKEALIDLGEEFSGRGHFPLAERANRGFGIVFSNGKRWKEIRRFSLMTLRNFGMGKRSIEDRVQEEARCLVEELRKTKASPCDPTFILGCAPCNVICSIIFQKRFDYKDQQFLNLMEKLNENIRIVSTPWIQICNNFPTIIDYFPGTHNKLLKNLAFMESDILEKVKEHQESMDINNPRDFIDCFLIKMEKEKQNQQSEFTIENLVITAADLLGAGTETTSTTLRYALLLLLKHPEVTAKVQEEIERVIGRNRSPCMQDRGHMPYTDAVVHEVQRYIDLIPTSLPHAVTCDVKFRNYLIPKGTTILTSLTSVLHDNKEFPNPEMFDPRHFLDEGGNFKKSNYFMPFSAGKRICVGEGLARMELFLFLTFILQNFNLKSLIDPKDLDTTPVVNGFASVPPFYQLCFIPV

[3] = Steady-state volume of distribution in mouse when administered intravenously at 4 mg/kg; assay type: ADME, organism-based; parameters: dose 4 mg/kg, route intravenous; settings: in vivo, iv, read-out: Vss
[4] = Bioavailability in rat administered perorally at 50 mg/kg; assay type: ADME, organism-based; settings: in vivo, po
[5] = Total clearance in monkey at 2 mg/kg intravenous dose; assay type: ADME, organism-based; parameters: dose 2 mg/kg, route intravenous; settings: cercopithecidae, in vivo, read-out: CLtot
RD = assay: In vitro inhibitory concentration against RD1 (rhabdomyosarcoma) cell line with ATP concentration at 1/2Km; assay type: functional, cell-based; settings: Homo sapiens
[6] = Bioavailability in monkey at 5 mg/kg oral dose; assay type: ADME, organism-based; settings: cercopithecidae, in vivo
[7] = biological target: Dual specificity mitogen-activated protein kinase kinase 1 (Homo sapiens, UniProt Q02750); assay: In vitro inhibitory concentration against MEK with ATP concentration at 1/2Km
Sequence of Dual specificity mitogen-activated protein kinase kinase 1 (Q02750 whole entry): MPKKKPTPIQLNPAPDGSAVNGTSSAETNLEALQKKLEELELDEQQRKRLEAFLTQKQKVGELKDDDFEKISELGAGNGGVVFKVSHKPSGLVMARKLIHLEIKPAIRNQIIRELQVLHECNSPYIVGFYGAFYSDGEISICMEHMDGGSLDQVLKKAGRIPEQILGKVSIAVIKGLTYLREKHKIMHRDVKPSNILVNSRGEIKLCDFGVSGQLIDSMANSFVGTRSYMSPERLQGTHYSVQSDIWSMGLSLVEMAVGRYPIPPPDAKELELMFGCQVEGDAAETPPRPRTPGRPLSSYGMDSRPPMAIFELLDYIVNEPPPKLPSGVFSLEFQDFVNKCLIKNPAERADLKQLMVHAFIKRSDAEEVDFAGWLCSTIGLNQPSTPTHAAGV
Method in brief: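 Cell-free kinase inhibition assay. ATP was set at ½ Km, determined separately for each kinase, and the IC50 was derived under that condition.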

[8] = Steady-state volume of distribution in dog when administered intravenously at 2 mg/kg; assay type: ADME, organism-based, Canis lupus familiaris; parameters: dose 2 mg/kg, route intravenous; settings: in vivo, iv, read-out: Vss
[9] = Total clearance in mouse when administered intravenously at 4 mg/kg; assay type: ADME, organism-based; parameters: dose 4 mg/kg, route intravenous; settings: in vivo, iv, read-out: CLtot
[10] = In vitro inhibitory concentration against MDA PCa-2b (prostate) cell line with ATP concentration at 1/2Km; assay type: functional, Homo sapiens
[11] = Steady-state volume of distribution in monkey when administered intravenously at 2 mg/kg; assay type: ADME, organism-based; parameters: dose 2 mg/kg, route intravenous; settings: cercopithecidae, in vivo, iv, read-out: Vss
[12] = Bioavailability in mouse administered perorally at 20 mg/kg; assay type: ADME, organism-based; settings: in vivo, po
[13] = Maximum concentration in dog administered orally at 5 mg/kg; assay type: ADME, organism-based, Canis lupus familiaris; parameters: dose 5 mg/kg, route oral; settings: in vivo, po
[14] = Total clearance in dog when administered intravenously at 2 mg/kg; assay type: ADME, organism-based, Canis lupus familiaris; parameters: dose 2 mg/kg, route intravenous; settings: in vivo, iv, read-out: CLtot
MCF7 = assay: In vitro inhibitory concentration against MCF-7(breast) cell line with ATP concentration at 1/2Km; assay type: functional, cell-based; settings: Homo sapiens
[15] = Total clearance in rat when administered intravenously at 4 mg/kg; assay type: ADME, organism-based; parameters: dose 4 mg/kg, route intravenous; settings: in vivo, iv, read-out: CLtot
[16] = Steady-state volume of distribution in rat when administered intravenously at 4 mg/kg; assay type: ADME, organism-based; parameters: dose 4 mg/kg, route intravenous; settings: in vivo, iv, read-out: Vss
[17] = Maximum concentration in monkey administered orally at 5 mg/kg; assay type: ADME, organism-based; parameters: dose 5 mg/kg, route oral; settings: cercopithecidae, in vivo, po
[18] = Bioavailability in dog at 5 mg/kg oral dose; assay type: ADME, organism-based, Canis lupus familiaris; settings: in vivo
[19] = Maximum concentration in rat administered orally at 50 mg/kg; assay type: ADME, organism-based; parameters: dose 50 mg/kg, route oral; settings: in vivo, po
COLO 205 = assay: In vitro inhibitory concentration against COLO 205 (colon) cell line with ATP concentration at 1/2Km; assay type: functional, cell-based; settings: Homo sapiens
[20] = In vitro inhibitory concentration against Geo (colon) cell line with ATP concentration at 1/2Km; assay type: functional, Homo sapiens
[21] = Maximum concentration in mouse administered orally at 20 mg/kg; assay type: ADME, organism-based; parameters: dose 20 mg/kg, route oral; settings: in vivo, po

SMILES: Cc1cc(-n2ccnc2)cc2[nH]c(-c3c(NCC(O)c4cccc(Cl)c4)cc[nH]c3=O)nc12 (configuration not stated)
IC50 (Cytochrome P450 3A4 [1]): < 18 nM | IC50 (Cytochrome P450 2C9): < 18 nM | IC50 (Cytochrome P450 1A2): < 18 nM | IC50 (Cytochrome P450 3A4 [2]): < 18 nM | IC50 (Cytochrome P450 2C19): 26 nM

Vd [3]: 1.9 L/kg | bioavailability [4]: > 100% | clearance [5]: 16.5 mL/min/kg | IC50 (RD): 202 nM | bioavailability [6]: 32% | IC50 [7]: 182 nM | Vd [8]: 1.3 L/kg | clearance [9]: 37.8 mL/min/kg | IC50 [10]: 194 nM | Vd [11]: 1.4 L/kg | bioavailability [12]: 50% | Cmax [13]: 4.1 µM | clearance [14]: 4.1 mL/min/kg | IC50 (MCF7): 460 nM | clearance [15]: 5.8 mL/min/kg | Vd [16]: 0.8 L/kg | Cmax [17]: 1.3 µM | bioavailability [18]: 70% | Cmax [19]: 69 µM | IC50 (COLO 205): 212 nM | IC50 [20]: 320 nM | Cmax [21]: 3.8 µM
SMILES: Cc1cc(N2CCOCC2)cc2[nH]c(-c3c(NC[C@@H](O)c4cccc(Cl)c4)cc[nH]c3=O)nc12
